Measurements published in ChEMBL document CHEMBL2384977, “Synthesis and biological evaluation of novel styryl benzimidazole derivatives as probes for imaging of neurofibrillary tangles in Alzheimer's disease” (Bioorg Med Chem, 2013).
Blank lines part the entries; values can stand above or below the compound they belong to.

Tests used:
Brain [1] = test: Ratio of drug level in ddY mouse brain at 7.1 to 21.5 kBq, iv measured at 2 mins to drug level in ddY mouse brain at 7.1 to 21.5 kBq, iv measured at 60 mins; type: ADME, organism-based; conditions: in vivo
Brain [2] = test: Ratio of drug level in ddY mouse brain at 64.5 kBq, iv measured at 2 mins to drug level in ddY mouse brain at 64.5 kBq, iv measured at 60 mins; type: ADME, organism-based; conditions: in vivo
Intestine [3] = test: Biodistribution in ddY mouse intestine at 13.2 to 20.6 kBq, iv measured at 10 mins by gamma counting analysis; type: ADME, organism-based; conditions: in vivo
Summary of the method: (§1)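 Male ddY mice, 5 weeks old, received the 125I-labelled tracer (13.2–20.6 kBq) intravenously in the tail vein, in 100 µL saline containing ethanol. Animals were sacrificed at 2, 10, 30 and 60 min. Tissue radioactivity is expressed as %ID/g, mean (SD) of 5 animals.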

Brain [4] = test: Drug uptake in gray matter of alzheimer disease patient brain at 92.5 kBq after 1 hr by autoradiographic analysis; type: ADME, tissue-based; conditions: human, in vitro
Summary of the method: (§2)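 Postmortem AD brain (person), 6 µm paraffin sections, deparaffinized in xylene and a graded ethanol series. Sections were incubated with the 125I tracer (92.5 kBq/100 µL) for 1 h at room temperature, then dipped in 50% EtOH for 2 h and rinsed in water. Imaging plates were exposed overnight. Adjacent sections were immunostained with AT8 (phospho-tau) and BC05 (Abeta1-42).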

Liver [5] = test: Biodistribution in ddY mouse liver at 13.2 to 20.6 kBq, iv measured at 10 mins by gamma counting analysis; type: ADME, organism-based; conditions: in vivo; summary of the method: as §1
Lung [6] = test: Biodistribution in ddY mouse lung at 13.2 to 20.6 kBq, iv measured at 10 mins by gamma counting analysis; type: ADME, organism-based; conditions: in vivo; summary of the method: as §1
Spleen [7] = test: Biodistribution in ddY mouse spleen at 13.2 to 20.6 kBq, iv measured at 2 mins by gamma counting analysis; type: ADME, organism-based; conditions: in vivo; summary of the method: as §1
Blood [8] = test: Biodistribution in ddY mouse blood at 13.2 to 20.6 kBq, iv measured at 30 mins by gamma counting analysis; type: ADME, organism-based; conditions: in vivo, 0.5 h; summary of the method: as §1
Pancreas [9] = test: Biodistribution in ddY mouse pancreas at 13.2 to 20.6 kBq, iv measured at 30 mins by gamma counting analysis; type: ADME, organism-based; conditions: in vivo, 0.5 h; summary of the method: as §1
Lung [10] = test: Biodistribution in ddY mouse lung at 13.2 to 20.6 kBq, iv measured at 60 mins by gamma counting analysis; type: ADME, organism-based; conditions: in vivo, 1 h; summary of the method: as §1
Spleen [11] = test: Biodistribution in ddY mouse spleen at 13.2 to 20.6 kBq, iv measured at 30 mins by gamma counting analysis; type: ADME, organism-based; conditions: in vivo, 0.5 h; summary of the method: as §1
Spleen [12] = test: Biodistribution in ddY mouse spleen at 13.2 to 20.6 kBq, iv measured at 10 mins by gamma counting analysis; type: ADME, organism-based; conditions: in vivo; summary of the method: as §1
Brain [13] = test: Drug uptake in human brain at 92.5 kBq after 1 hr by autoradiographic analysis; type: ADME, tissue-based
Brain [14] = test: Biodistribution in ddY mouse brain at 13.2 to 20.6 kBq, iv measured at 60 mins by gamma counting analysis; type: ADME, organism-based; conditions: in vivo, 1 h; summary of the method: as §1
Brain [15] = test: Biodistribution in ddY mouse brain at 13.2 to 20.6 kBq, iv measured at 2 mins by gamma counting analysis; type: ADME, organism-based; conditions: in vivo; summary of the method: as §1
Heart [16] = test: Biodistribution in ddY mouse heart at 13.2 to 20.6 kBq, iv measured at 2 mins by gamma counting analysis; type: ADME, organism-based; conditions: in vivo; summary of the method: as §1
Stomach [17] = test: Biodistribution in ddY mouse stomach at 13.2 to 20.6 kBq, iv measured per organ at 30 mins by gamma counting analysis; type: ADME, organism-based; conditions: in vivo, 0.5 h
Summary of the method: (§3)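 Male ddY mice, 5 weeks old, were injected in the tail vein with the 125I tracer (13.2–20.6 kBq) in 100 µL saline containing ethanol. Sacrifice at 2, 10, 30 and 60 min. Stomach radioactivity is expressed as %ID per whole organ, mean (SD) of 5 animals.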

Brain [18] = test: Biodistribution in ddY mouse brain at 13.2 to 20.6 kBq, iv measured at 10 mins by gamma counting analysis; type: ADME, organism-based; conditions: in vivo; summary of the method: as §1
Blood [19] = test: Biodistribution in ddY mouse blood at 13.2 to 20.6 kBq, iv measured at 60 mins by gamma counting analysis; type: ADME, organism-based; conditions: in vivo, 1 h; summary of the method: as §1
Pancreas [20] = test: Biodistribution in ddY mouse pancreas at 13.2 to 20.6 kBq, iv measured at 60 mins by gamma counting analysis; type: ADME, organism-based; conditions: in vivo, 1 h; summary of the method: as §1
Pancreas [21] = test: Biodistribution in ddY mouse pancreas at 13.2 to 20.6 kBq, iv measured at 10 mins by gamma counting analysis; type: ADME, organism-based; conditions: in vivo; summary of the method: as §1
Brain [22] = test: Ratio of drug level in ddY mouse brain at 13.2 to 20.6 kBq, iv measured at 2 mins to drug level in ddY mouse brain at 13.2 to 20.6 kBq, iv measured at 60 mins; type: ADME, organism-based; conditions: in vivo
Summary of the method: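 Tail-vein injection of the 125I tracer (13.2–20.6 kBq, saline with ethanol) into male 5-week-old ddY mice. The ratio is brain uptake (%ID/g) at 2 min divided by brain uptake at 60 min, from groups of 5 animals.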

Kidney [23] = test: Biodistribution in ddY mouse kidney at 13.2 to 20.6 kBq, iv measured at 10 mins by gamma counting analysis; type: ADME, organism-based; conditions: in vivo; summary of the method: as §1
Lung [24] = test: Biodistribution in ddY mouse lung at 13.2 to 20.6 kBq, iv measured at 2 mins by gamma counting analysis; type: ADME, organism-based; conditions: in vivo; summary of the method: as §1
Stomach [25] = test: Biodistribution in ddY mouse stomach at 13.2 to 20.6 kBq, iv measured per organ at 60 mins by gamma counting analysis; type: ADME, organism-based; conditions: in vivo, 1 h; summary of the method: as §3
Stomach [26] = test: Biodistribution in ddY mouse stomach at 13.2 to 20.6 kBq, iv measured per organ at 10 mins by gamma counting analysis; type: ADME, organism-based; conditions: in vivo; summary of the method: as §3
Heart [27] = test: Biodistribution in ddY mouse heart at 13.2 to 20.6 kBq, iv measured at 60 mins by gamma counting analysis; type: ADME, organism-based; conditions: in vivo, 1 h; summary of the method: as §1
Heart [28] = test: Biodistribution in ddY mouse heart at 13.2 to 20.6 kBq, iv measured at 30 mins by gamma counting analysis; type: ADME, organism-based; conditions: in vivo, 0.5 h; summary of the method: as §1
Brain [29] = test: Biodistribution in ddY mouse brain at 13.2 to 20.6 kBq, iv measured at 30 mins by gamma counting analysis; type: ADME, organism-based; conditions: in vivo, 0.5 h; summary of the method: as §1
Spleen [30] = test: Biodistribution in ddY mouse spleen at 13.2 to 20.6 kBq, iv measured at 60 mins by gamma counting analysis; type: ADME, organism-based; conditions: in vivo, 1 h; summary of the method: as §1
Intestine [31] = test: Biodistribution in ddY mouse intestine at 13.2 to 20.6 kBq, iv measured at 30 mins by gamma counting analysis; type: ADME, organism-based; conditions: in vivo, 0.5 h; summary of the method: as §1
[32] = 1-Octanol-PBS buffer partition coefficient, log P of the compound at 0.37 MBq after 2 mins by gamma counting analysis; type: physicochemical
Liver [33] = test: Biodistribution in ddY mouse liver at 13.2 to 20.6 kBq, iv measured at 30 mins by gamma counting analysis; type: ADME, organism-based; conditions: in vivo, 0.5 h; summary of the method: as §1
Brain [34] = test: Drug uptake in white matter of alzheimer disease patient brain at 92.5 kBq after 1 hr by autoradiographic analysis; type: ADME, tissue-based; conditions: human, in vitro; summary of the method: as §2
Kidney [35] = test: Biodistribution in ddY mouse kidney at 13.2 to 20.6 kBq, iv measured at 2 mins by gamma counting analysis; type: ADME, organism-based; conditions: in vivo; summary of the method: as §1
Heart [36] = test: Biodistribution in ddY mouse heart at 13.2 to 20.6 kBq, iv measured at 10 mins by gamma counting analysis; type: ADME, organism-based; conditions: in vivo; summary of the method: as §1
Lung [37] = test: Biodistribution in ddY mouse lung at 13.2 to 20.6 kBq, iv measured at 30 mins by gamma counting analysis; type: ADME, organism-based; conditions: in vivo, 0.5 h; summary of the method: as §1
Liver [38] = test: Biodistribution in ddY mouse liver at 13.2 to 20.6 kBq, iv measured at 2 mins by gamma counting analysis; type: ADME, organism-based; conditions: in vivo; summary of the method: as §1
Stomach [39] = test: Biodistribution in ddY mouse stomach at 13.2 to 20.6 kBq, iv measured per organ at 2 mins by gamma counting analysis; type: ADME, organism-based; conditions: in vivo; summary of the method: as §3
Kidney [40] = test: Biodistribution in ddY mouse kidney at 13.2 to 20.6 kBq, iv measured at 60 mins by gamma counting analysis; type: ADME, organism-based; conditions: in vivo, 1 h; summary of the method: as §1
Pancreas [41] = test: Biodistribution in ddY mouse pancreas at 13.2 to 20.6 kBq, iv measured at 2 mins by gamma counting analysis; type: ADME, organism-based; conditions: in vivo; summary of the method: as §1
Intestine [42] = test: Biodistribution in ddY mouse intestine at 13.2 to 20.6 kBq, iv measured at 2 mins by gamma counting analysis; type: ADME, organism-based; conditions: in vivo; summary of the method: as §1
Intestine [43] = test: Biodistribution in ddY mouse intestine at 13.2 to 20.6 kBq, iv measured at 60 mins by gamma counting analysis; type: ADME, organism-based; conditions: in vivo, 1 h; summary of the method: as §1
Kidney [44] = test: Biodistribution in ddY mouse kidney at 13.2 to 20.6 kBq, iv measured at 30 mins by gamma counting analysis; type: ADME, organism-based; conditions: in vivo, 0.5 h; summary of the method: as §1
Liver [45] = test: Biodistribution in ddY mouse liver at 13.2 to 20.6 kBq, iv measured at 60 mins by gamma counting analysis; type: ADME, organism-based; conditions: in vivo, 1 h; summary of the method: as §1
Blood [46] = test: Biodistribution in ddY mouse blood at 13.2 to 20.6 kBq, iv measured at 10 mins by gamma counting analysis; type: ADME, organism-based; conditions: in vivo; summary of the method: as §1
Blood [47] = test: Biodistribution in ddY mouse blood at 13.2 to 20.6 kBq, iv measured at 2 mins by gamma counting analysis; type: ADME, organism-based; conditions: in vivo; summary of the method: as §1

Ratio (Brain [1]): 6.16
Compound: O=C1/C(=C/c2ccc(-c3cccc([125I])c3)o2)NC(=S)N1CCc1c[nH]cn1

Ratio (Brain [2]): 1.69
Compound: CN(C)c1ccc(/N=N/c2nc3ccc(OCCOCCOCC[18F])cc3s2)cc1

Drug uptake (Intestine [3]): 9.22 % ID/g
Drug uptake (Brain [4]): Active
Drug uptake (Liver [5]): 19.2 % ID/g
Drug uptake (Lung [6]): 3.98 % ID/g
Drug uptake (Spleen [7]): 3.48 % ID/g
Drug uptake (Blood [8]): 1.88 % ID/g
Drug uptake (Pancreas [9]): 1.67 % ID/g
Drug uptake (Lung [10]): 1.39 % ID/g
Drug uptake (Spleen [11]): 2.66 % ID/g
Drug uptake (Spleen [12]): 3.69 % ID/g
Drug uptake (Brain [13]): Not Active
Drug uptake (Brain [14]): 0.33 % ID/g
Drug uptake (Brain [15]): 3.28 % ID/g
Drug uptake (Heart [16]): 8.56 % ID/g
Drug uptake (Stomach [17]): 3.83 %ID
Drug uptake (Brain [18]): 1.61 % ID/g
Drug uptake (Blood [19]): 1.28 % ID/g
Drug uptake (Pancreas [20]): 0.89 % ID/g
Drug uptake (Pancreas [21]): 3.31 % ID/g
Ratio (Brain [22]): 9.94
Drug uptake (Kidney [23]): 7.28 % ID/g
Drug uptake (Lung [24]): 7.39 % ID/g
Drug uptake (Stomach [25]): 3.56 %ID
Drug uptake (Stomach [26]): 2.82 %ID
Drug uptake (Heart [27]): 1.12 % ID/g
Drug uptake (Heart [28]): 2 % ID/g
Drug uptake (Brain [29]): 0.68 % ID/g
Drug uptake (Spleen [30]): 1.42 % ID/g
Drug uptake (Intestine [31]): 18.2 % ID/g
logP at 2 min [32]: 2.23
Drug uptake (Liver [33]): 14.9 % ID/g
Drug uptake (Brain [34]): Not Active
Drug uptake (Kidney [35]): 11.7 % ID/g
Drug uptake (Heart [36]): 3.46 % ID/g
Drug uptake (Lung [37]): 2.2 % ID/g
Drug uptake (Liver [38]): 17.4 % ID/g
Drug uptake (Stomach [39]): 1.67 %ID
Drug uptake (Kidney [40]): 2.26 % ID/g
Drug uptake (Pancreas [41]): 5.4 % ID/g
Drug uptake (Intestine [42]): 3.11 % ID/g
Drug uptake (Intestine [43]): 26.5 % ID/g
Drug uptake (Kidney [44]): 4.32 % ID/g
Drug uptake (Liver [45]): 10.1 % ID/g
Drug uptake (Blood [46]): 3.24 % ID/g
Drug uptake (Blood [47]): 3.83 % ID/g
Compound: CN(C)c1ccc(/C=C/c2nc3ccc([125I])cc3[nH]2)cc1
